Experimental data: ChEMBL document CHEMBL3286338, “SAR studies on hydropentalene derivatives--Important core units of biologically active tetramic acid macrolactams and ptychanolides” (Bioorg Med Chem, 2014)
The source made the active and inactive calls. No cut-off for these calls is given here.

Columns and labels:
L929 [1] = assay: Antiproliferative activity against mouse L929 cells by MTT assay; type: functional, cell-based
Summary of the method: (§1)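 Cells kept in supplier-recommended media at 37 °C, 10% CO2. Serial dilutions added to a cell suspension (50,000 per mL) and incubated 5 d alongside blank and solvent controls. MTT then added to 0.5 mg mL^-1 final for 2 h, and formazan precipitate collected by centrifugation. Run as two parallel experiments; activity taken as mean relative to controls set at 100%.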

[2] = Antiproliferative activity against human KB-3-1 cells by MTT assay; type: functional, cell-based; summary of the method: as §1
[3] = Cytotoxicity against Potorous tridactylus PtK2 cells by MTT assay; type: functional, cell-based; summary of the method: as §1
PtK2 [4] = assay: Effect on mitotic spindle in Potorous tridactylus PtK2 cells at 4 ug/ml for overnight incubation by DAPI staining analysis; type: functional, cell-based
Summary of the method: (§2)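 PtK2 cells on glass coverslips incubated overnight with compound or with methanol only. For alpha-tubulin staining, fixed in cold (-20 °C) MeOH/acetone (1:1) for 10 min, then probed with primary antibody. DNA counterstained. Microtubular network, mitotic spindles and chromosome distribution assessed by fluorescence microscopy.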

PtK2 [5] = assay: Effect on F-actin cytoskeleton in Potorous tridactylus PtK2 cells at 3 ug/ml for overnight incubation by DAPI staining analysis; type: cell-based
Summary of the method: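 PtK2 cells grown on glass coverslips and exposed to compound overnight, with methanol-only controls. Fixed in 3.7% formalin for 10 min, permeabilized with 0.1% Triton X-100 for 5 min, then stained with Alexa Fluor 488 phalloidin (1:100) for 1 h. F-actin (green) and DNA (blue) examined by fluorescence microscopy.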

Tubulin (Sus scrofa) = Tubulin (Sus scrofa) (UniProt P02554+P02550); assay: Inhibition of porcine tubulin polymerization at 500 ug/ml by fluorescence analysis; type: protein assay
Summary of the method: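 Porcine tubulin (kit master mix with buffer, glycerol and GTP) mixed with compound at a 5:50 volume ratio. Placed at once in a fluorimeter at 37 °C. Polymerization followed by incorporation of a fluorescent reporter, read at 460 nm (excitation 340 nm) for about 1 h. Methanol and nocodazole served as controls.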

PtK2 [6] = assay: Effect on microtubular network in Potorous tridactylus PtK2 cells at 4 ug/ml for overnight incubation by DAPI staining analysis; type: functional, cell-based; summary of the method: as §2
PtK2 [7] = assay: Effect on chromosme distribution in Potorous tridactylus PtK2 cells at 4 ug/ml for overnight incubation by DAPI staining analysis; type: functional, cell-based; summary of the method: as §2
L929 [8] = assay: Effect on spindle formation in mouse L929 cells at 0.4 ug/ml by impedance profiling; type: cell-based
Summary of the method: (§3)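 L-929 cell cultures incubated with compound while impedance was recorded over time. The time-dependent impedance curves served as a mode-of-action fingerprint and were compared statistically, by cluster analysis, against curves from a set of reference compounds. Controls received methanol.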

L929 [9] = assay: Effect on microtubule polymerization in mouse L929 cells at 0.4 ug/ml by impedance profiling; type: cell-based; summary of the method: as §3
L929 [10] = assay: Effect on spindle formation in mouse L929 cells at 3 ng/ml by impedance profiling; type: cell-based
Summary of the method: (§4)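 L-929 mouse fibroblasts were cultured at 37 °C and 10% CO₂ in supplier-recommended medium. Cells were exposed to compound, with methanol-only controls, and impedance was recorded over time. The time-dependent impedance curves served as a mode-of-action fingerprint and were compared statistically, by cluster analysis, with curves from a panel of reference compounds, including microtubule-interfering agents.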

L929 [11] = assay: Effect on microtubule polymerization in mouse L929 cells at 3 ng/ml by impedance profiling; type: cell-based; summary of the method: as §4

Sequence of Tubulin (Sus scrofa) (P02550 whole entry, looked up): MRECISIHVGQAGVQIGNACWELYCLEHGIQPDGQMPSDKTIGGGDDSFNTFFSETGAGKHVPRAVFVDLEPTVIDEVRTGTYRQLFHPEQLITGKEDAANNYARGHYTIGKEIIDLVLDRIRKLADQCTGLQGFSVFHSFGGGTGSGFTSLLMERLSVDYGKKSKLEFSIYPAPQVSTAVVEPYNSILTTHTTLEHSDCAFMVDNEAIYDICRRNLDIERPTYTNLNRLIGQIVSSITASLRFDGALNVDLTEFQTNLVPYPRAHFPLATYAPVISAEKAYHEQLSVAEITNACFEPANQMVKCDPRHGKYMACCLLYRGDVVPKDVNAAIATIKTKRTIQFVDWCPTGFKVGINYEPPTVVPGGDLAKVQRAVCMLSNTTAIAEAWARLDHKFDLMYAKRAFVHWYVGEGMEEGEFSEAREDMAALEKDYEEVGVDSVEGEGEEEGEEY
Sequence of Tubulin (Sus scrofa) (P02554 whole entry, looked up): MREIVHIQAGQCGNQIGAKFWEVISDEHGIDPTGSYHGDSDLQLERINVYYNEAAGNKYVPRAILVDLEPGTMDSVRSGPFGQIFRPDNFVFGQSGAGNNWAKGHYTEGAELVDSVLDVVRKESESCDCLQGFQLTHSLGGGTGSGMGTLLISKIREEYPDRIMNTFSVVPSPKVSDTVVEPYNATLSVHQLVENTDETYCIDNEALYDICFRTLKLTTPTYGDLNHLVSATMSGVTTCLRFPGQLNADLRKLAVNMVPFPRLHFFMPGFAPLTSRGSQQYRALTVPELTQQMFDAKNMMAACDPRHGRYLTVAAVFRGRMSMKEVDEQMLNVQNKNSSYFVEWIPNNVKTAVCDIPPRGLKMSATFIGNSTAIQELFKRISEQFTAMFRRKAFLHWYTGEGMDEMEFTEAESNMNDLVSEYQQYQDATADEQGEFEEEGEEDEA

Structure (SMILES) | IC50 (L929 [1]) | IC50 [2] | also measured
CC(C)(C)[Si](O[C@H]1[C@H]2CCC3(OCCO3)[C@H]2C[C@@H]1O)(c1ccccc1)c1ccccc1 | 38.8 µM |  | 
C[C@@H]1[C@H](O[Si](c2ccccc2)(c2ccccc2)C(C)(C)C)C[C@]2(C)CC(=O)C[C@]12C | 35.7 µM |  | 
CC1(C)COC2(CC[C@@H]3[C@@H](O)[C@H](O)C[C@@H]32)OC1 | > 40 mg/L | > 40 mg/L | 
C1COC2(CC[C@@H]3[C@H]4O[C@H]4C[C@@H]32)O1 | > 40 mg/L |  | 
CC(C)(C)[Si](OC1CCCCC1)(c1ccccc1)c1ccccc1 | 40 mg/L | 7.5 mg/L | 
CC(C)(C)[Si](C)(C)OC1CCCC1 | > 200 µM | > 200 µM | 
CC(C)(C)[Si](C)(C)OC1CCCC2C1C(O)[C@H]1CC(Br)C3(OCCO3)[C@@H]21 (stereo partly drawn) | 15 mg/L | 14 mg/L | 
O=C1C=C[C@H]2C(=O)C=C[C@@H]12 | 3 µM | 6 µM | IC50 [3]: 3 µM; Activity (PtK2 [4]): Active; Activity (PtK2 [5]): inactive; inhibition (Tubulin (Sus scrofa)): Active; Activity (PtK2 [6]): Active; Activity (PtK2 [7]): Active; Activity (L929 [8]): Active; Activity (L929 [9]): Active
Cc1ccc(S(=O)(=O)N/N=C2/C[C@@H]3CC4(C[C@@H]3C2)OCC(C)(C)CO4)cc1 | > 40 mg/L | > 40 mg/L | 
O=C1CC[C@H]2[C@@H]1CCC21OCCO1 | > 40 mg/L | > 40 mg/L | 
BrC1C[C@H]2[C@H](CC(Br)C23OCCO3)C12CCCC2 (stereo partly drawn) | > 40 mg/L | > 40 mg/L | 
CC(C)=CC[C@@H]1C(=O)C[C@H]2C[C@@H](O[Si](c3ccccc3)(c3ccccc3)C(C)(C)C)[C@H](C)[C@H]21 | 5.6 µM | 21.7 µM | 
C[C@@H]1[C@H](O)C[C@]2(C)CC3(C[C@]12C)OCC(C)(C)CO3 | > 150 µM |  | 
C[C@H]1C(=O)C[C@]2(C)CC3(C[C@]12C)OCC(C)(C)CO3 | > 150 µM |  | 
CC(C)[Si](OC1CCCC1)(C(C)C)C(C)C | 111 µM | 124 µM | 
C=CC[C@@H]1[C@@H]2[C@H](C[C@H]1O[Si](c1ccccc1)(c1ccccc1)C(C)(C)C)[C@@H](C)C(=O)[C@H]2C | 5.8 mg/L | 7.9 mg/L | 
C=CCC[C@H]1CC(=O)[C@@H]2C=CC(=O)[C@H]12 (racemic) | 20 µM | 16.3 µM | 
CC1(C)COC2(C[C@@H]3CC4OC4[C@@H]3C2)OC1 (stereo partly drawn) | > 40 mg/L | > 40 mg/L | 
O=C1C[C@@H]2C[C@H](O)C[C@@H]2C1 | > 40 mg/L | > 40 mg/L | 

Structure (SMILES) | IC50 (L929 [1]) | IC50 [2] | also measured
C=CC[C@@H]1[C@H]2[C@H](C)C=C[C@H]2C[C@H]1O[Si](c1ccccc1)(c1ccccc1)C(C)(C)C | 7.2 µM | > 96 µM | 
CCC(=O)O[C@@H]1C[C@@H]2CC3(C[C@@H]2C1)OCC(C)(C)CO3 | > 142 µM | > 142 µM | 
CC(C)(C)[Si](O[C@@H]1[C@H]2CCC3(OCCO3)[C@H]2C[C@H]1O)(c1ccccc1)c1ccccc1 | 41 µM |  | 
C=CC[C@H]1C(=O)C[C@@H]2[C@@H](C)[C@H](O[Si](c3ccccc3)(c3ccccc3)C(C)(C)C)C[C@@H]21 | 17.8 µM | 6.9 µM | 
O=C1CC(CCCCO)[C@H]2CCC3(OCCO3)[C@@H]12 (stereo partly drawn) | > 40 mg/L | > 40 mg/L | 
O=CCCCC1CC(=O)[C@H]2[C@@H]1CCC21OCCO1 (stereo partly drawn) | > 40 mg/L | > 40 mg/L | 
C[C@@H]1[C@@H]2[C@@H](CC(=O)[C@H]2C)C[C@H]1O[Si](c1ccccc1)(c1ccccc1)C(C)(C)C | 14.8 µM | 7.4 µM | 
C=CC[C@@H]1[C@H]2C=C[C@H](C)[C@H]2C[C@H]1O[Si](c1ccccc1)(c1ccccc1)C(C)(C)C | 20.4 µM | > 96 µM | 
C=CC[C@@H]1[C@@H]2[C@@H](C/C(=N/NS(=O)(=O)c3ccc(C)cc3)[C@H]2C)C[C@H]1O[Si](c1ccccc1)(c1ccccc1)C(C)(C)C | > 67 µM | 12.5 µM | 
O=C1C=C(CCCCOCc2ccccc2)[C@H]2CCC3(OCCO3)[C@@H]12 | > 40 mg/L | > 40 mg/L | 
CC(C)(C)[Si](C)(C)OC1CCCC2C1C(=O)[C@H]1CC(Br)C3(OCCO3)[C@@H]21 (stereo partly drawn) | 32 mg/L | > 40 mg/L | 
CC(C)=CC[C@H]1C(=O)C[C@@H]2[C@@H](C)[C@H](O[Si](c3ccccc3)(c3ccccc3)C(C)(C)C)C[C@@H]21 | 23.9 µM | 28.2 µM | 
CC(C)(C)[Si](OC1CCCC1)(c1ccccc1)c1ccccc1 | 61.6 µM |  | 
O=C1C2C(O)CCCC2[C@H]2[C@@H]1CC(Br)C21OCCO1 (stereo partly drawn) | 22 mg/L | 10 mg/L | 
Cc1cc(C)c(O[C@@H]2C[C@@H]3CC4(C[C@@H]3C2)OCC(C)(C)CO4)c(C)c1 | > 40 mg/L | > 40 mg/L | 
C[C@H]1[C@H](O[Si](c2ccccc2)(c2ccccc2)C(C)(C)C)C[C@]2(C)CC(=O)C[C@]12C | 14.3 µM |  | 
CCCC(=O)OCN(C(=O)[C@@H](NC(=O)[C@H]1CCCCN1C)[C@@H](C)CC)[C@H](C[C@@H](OC(C)=O)c1nc(C(=O)N[C@@H](Cc2ccc(O)cc2)C[C@H](C)C(=O)O)cs1)C(C)C |  |  | Activity (L929 [10]): Active; Activity (L929 [11]): Active
O=C1C[C@@H]2C[C@@H](O)C[C@@H]2C1 | > 40 mg/L | > 40 mg/L | 
CC1(C)COC2(C[C@H]3C[C@H](O)C[C@H]3C2)OC1 | > 40 mg/L | > 40 mg/L | 

Structure (SMILES) | IC50 (L929 [1]) | IC50 [2] | also measured
C[C@H]1[C@H](O)C[C@]2(C)CC3(C[C@]12C)OCC(C)(C)CO3 | > 150 µM |  | 
C#CC(=O)O[C@H]1C[C@@H]2C[C@H](O[Si](c3ccccc3)(c3ccccc3)C(C)(C)C)C[C@@H]2C1 | 9.3 µM |  | 
CC(C)(C)[Si](OC1CCCCCC1)(c1ccccc1)c1ccccc1 | 40 mg/L | 6.2 mg/L | 
C=CC[C@@H]1C(=O)C[C@H]2C[C@@H](O[Si](c3ccccc3)(c3ccccc3)C(C)(C)C)[C@H](C)[C@H]21 | 5.1 µM | 16.2 µM | 
C[C@@H]1[C@H]2CC(=O)[C@H](C)[C@H]2C[C@H]1O[Si](c1ccccc1)(c1ccccc1)C(C)(C)C | 7.4 µM | 15.2 µM | 
CC(C)(C)[Si](O[C@H]1C[C@H]2CC(=O)C[C@H]2C1)(c1ccccc1)c1ccccc1 | > 40 mg/L | > 40 mg/L | 
C=CC[C@@H]1[C@H]2CC(=O)[C@H](CC=C)[C@H]2C[C@H]1O | > 40 mg/L | > 40 mg/L | 
C=CC[C@@H]1[C@@H]2[C@@H](CC(=O)[C@H]2C)C[C@H]1O[Si](c1ccccc1)(c1ccccc1)C(C)(C)C | 16.2 µM | 20.3 µM | 
C=CC[C@@H]1[C@H]2C/C(=N\NS(=O)(=O)c3ccc(C)cc3)[C@H](C)[C@H]2C[C@H]1O[Si](c1ccccc1)(c1ccccc1)C(C)(C)C | 20 µM | 13.3 µM | 
CC1(C)COC2(C[C@H]3C[C@@H](CO)C[C@H]3C2)OC1 | > 40 mg/L | > 40 mg/L | 
C[C@@H]1[C@H](O[Si](c2ccccc2)(c2ccccc2)C(C)(C)C)C[C@]2(C)CC3(C[C@]12C)OCC(C)(C)CO3 | 11.8 µM |  | 
C=CC[C@@H]1[C@@H]2[C@@H](CC(=O)[C@H]2CC=C)C[C@H]1O | > 40 mg/L | > 40 mg/L | 
C=C1C[C@@H]2CC3(C[C@@H]2C1)OCC(C)(C)CO3 | > 40 mg/L | > 40 mg/L | 
C[C@H]1[C@H](O[Si](c2ccccc2)(c2ccccc2)C(C)(C)C)C[C@]2(C)CC3(C[C@]12C)OCC(C)(C)CO3 | 15.8 µM |  | 
C=CC[C@@H]1[C@H]2CC(=O)[C@H](C)[C@H]2C[C@H]1O[Si](c1ccccc1)(c1ccccc1)C(C)(C)C | 32.4 µM | 16 µM | 
C=CCC[C@H]1CC2(OCCO2)[C@@H]2C=CC(=O)[C@H]12 (racemic) | 25.6 µM | 32 µM | 
CC1(C)COC2(C[C@@H]3CC=C[C@@H]3C2)OC1 | > 40 mg/L | > 40 mg/L | 
O[C@@H]1[C@H]2CCC3(OCCO3)[C@H]2C[C@@H]1O | > 40 mg/L | > 40 mg/L | 
